The test system of this data set is MS2 coat protein. Description: apparent Kd, MS2 coat protein; higher = weaker binding; RNA-MaP array; FMN 200 µM where present. The essentials:
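Apparent Kd: the median of filtered binding-curve fits from single clusters. Designs were transcribed on Illumina sequencing-chip clusters by stalled E. coli RNA polymerase and titrated with SNAP-549-labelled MS2 coat protein from 0.7 or 1.5 nM, doubling to 3 µM, in 100 mM Tris-HCl pH 7.5, 80 mM KCl, 4 mM MgCl2, BSA, DTT, yeast tRNA and Tween-20. Each series ran without and then with constant ligand, and green signal was normalised to red-channel RNA signal and control-cluster median Fmax.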

[1] abbreviates: designed as: OFF switch for flavin mononucleotide, no ligand.
Where [2] appears, read: ligand present: flavin mononucleotide, designed as: OFF switch for flavin mononucleotide.
The mark [3] stands for this setting: designed as: ON switch for flavin mononucleotide, no ligand.
Where [4] appears, read: ligand present: flavin mononucleotide, designed as: ON switch for flavin mononucleotide.

The values that follow come from the EternaBench riboswitch data.

Usually apparent Kd stands for the concentration giving half-maximal binding under the conditions of the assay.

“GUCAGCUCGUGAGGAUAUGCAUCACUGCUUCGGCAGUGUAUUAAGAUCACAUGAGGAUCACCCAUGUAGAAGGCACGAGCUGAU”: the “apparent Kd” value under setting [1] is 7.3 nM and the “apparent Kd” value under setting [2] worked out at 41.7 nM.
On the same counts, the results for “UAUAUAUUCGUAGGAUAUCCGUUAAAACCAUGUGGAGAAGGACGAACAUGAGGAUCACCCAUGUAUCAUGGUGUAGACAAUUUU” are 40.3 nM and 187 nM.
For “GGGUACAUCGGAGGAUAUCAUGUAAAUACAUGAGGAUCACCCAUGUCGAUGGAGCCAUCGGAGAUUGAGAAGGCCGAUGUACCG”, the “apparent Kd” value runs as follows: under setting [3], 14.3 nM; under setting [4], 5.63 nM.
Turning to “GUGCGUGGCUAGGAUAUUGUGGAGUUUAGUCAGCGAGAAGGAGCCACAUGAGGAUCACCCAUGUGGUGAAGCUC”, the “apparent Kd” value came to 19.9 nM under setting [1] and 75 nM under setting [2].
Regarding “AGUAAGUUUGAGAAGGUGAAGUGGAAACAUGAGGAUCACCCAUGUAUUAGGAAGCCUGGUUUUGUCAAGGAUAUCGGGUUUACA”, the “apparent Kd” value under setting [3] came to 17.9 nM and the “apparent Kd” value under setting [4] was determined as 16.5 nM.
As for “GGAUGACAAAGUCAUCCAAAUCGAACAUGAGGAUCACCCAUGUAGGAUAUGGUACUCAAAGAGUACCAGAAGGACAUGUGCUUU”, the “apparent Kd” value reads like this: under setting [1], 40 nM; under setting [2], 191 nM.
On the same counts, the results for “GCCUGACAUGAGGAUCACCCAUGUGAGGAUAUUUGGAUUGAGGAGUAGCACAUAGUCCAAAGAAGGUAUGUGGG” are 24.7 nM and 60.7 nM.
On the same counts, the results for “UGUAUGGACAGAGGAUAUACAGAUAGGAUCUACUAUCAAACAGUCCUAACAUGAGGAUCACCCAUGUAGAAGGCUGUCCAUACU” are 20.6 nM and 82.1 nM.
Regarding “UUUUUGUUCAAGAAGGAUGUUUUAGUUUAGAUCAUAGGAUAUUGAUAUAUUGUAGACUCAUGUAACAUGAGGAUCACCCAUGUA”, the “apparent Kd” value under setting [3] came out at 101 nM and the “apparent Kd” value under setting [4] turned out to be 65.4 nM.
On to “GGUUGGCGAGGAUAUACAUGAGGAUCACCCAUGUGAGAGAAAAAAGUGAGGAAGAAAAGUAGAAGGCGCUGACG”, for which the “apparent Kd” value is, setting by setting: under setting [1], 28.1 nM; under setting [2], 123 nM.
In the case of “GUGGCUAGUACAGGAUAUUAGUGCGUGUAGUAUUGAGAAGGGUACAUGAGGAUCACCCAUGUGAUCAAUCACUGUUAAGGUCGC”, the “apparent Kd” value amounted to 252 nM under setting [1] and 177 nM under setting [2].
Take “GCAAGAAUAGGAUAUACACCGUGUCAGCUUCUAUACAUCGCACAUGAGGAUCACCCAUGUAGAAGGGUUCUCUG”: the “apparent Kd” value under setting [1] came out at 236 nM and the “apparent Kd” value under setting [2] is 217 nM.
In the same order, the values of “AAAACUGGAGGAUAUACAUGAGGAUCACCCAUGUGUGGAUGGGCUGUGUCGGCGUCAGGUAGAAGGCCACAAAA” are 70 nM and 130 nM.
On the same counts, the results for “GCACUGGAUGUAGGAUAUCAGGACGAUAAGUCCUGAGAAGGACAUGAGGAUCACCCAUGUGAUAAUUCCAGUGCAAAUAAUAUA” are 14.3 nM and 31 nM.
In the same order, the values of “CAGUAAGUAUUGCGAGGGUAGGAGCAGGAUAUCCCAUUGGCCCUCACAUGAGGAUCACCCAUGUGGGAGAAGGGCUAUUACGUC” are 9.11 nM and 22.5 nM.
Turning to “UUAAUUUGGUGAUAUUAUGACAUUAGAAGGCUGUACAUGUUGAUACAUGAGGAUCACCCAUGUAUAGAGGAUAUAGACAAUUUU”, the “apparent Kd” value reads like this: under setting [1], 48 nM; under setting [2], 105 nM.
For “GGCGGGCGAAACAUGAGGAUCACCCAUGUGUUAUACUUAAUAUAGGAUAUGUUUAUACUUUUUGGGCAGAAGGAUGCGCCUGCC”, the “apparent Kd” value runs as follows: under setting [3], 37.9 nM; under setting [4], 33.4 nM.
For the sequence “UUGGACGUCGUAGGAUAUGUAGGAUAUUCCUACAUGAGGAUCACCCAUGUUGACAUUGAAGAAGGACAGAAGGACGAUGUCCAU”, the “apparent Kd” value reads like this: under setting [3], 87.7 nM; under setting [4], 5.02 nM.
On to “GCUCUUGUCAAGAAGGGCUCGCGGUACGCUGCAGCAGGAUAUUGACAUGAGGAUCACCCAUGUCGACCGGAACAUCAUUGAGGG”, for which the “apparent Kd” value reads like this: under setting [1], 26.2 nM; under setting [2], 178 nM.
“AUAAAUAAGGAGGAUAUCGUAUCGGAAACGAUACGAGAAGGUCUAACAUGAGGAUCACCCAUGUUCCUCAAUAA”: the “apparent Kd” value under setting [1] turned out to be 37.7 nM and the “apparent Kd” value under setting [2] was 58.5 nM.
On to “GCUGGACAAGGAUAUGCAUUCGUGCUUCGGCACGUAAGGUCACAUGAGGAUCACCCAUGUAGAAGGUGUCCAGC”, for which the “apparent Kd” value worked out at 18.6 nM under setting [1] and 34 nM under setting [2].
In the case of “GAAUAUUGGAUAAACAUGAGGAUCACCCAUGUAACUAGACAUGAGGAUAUGGAUUCUAAUUGGAUCCAGAAGGUAUCAAUAUUC”, the “apparent Kd” value by setting is: under setting [3], 199 nM; under setting [4], 227 nM.
On the same counts, the results for “GCGGAACAUGAGGAUCACCCAUGUAUCCGAAAUAUGGACUCACAGGAUAUCCCGAGUUGCCAGUCGGAGAAGGGUGACUCCAGC” are 12.3 nM and 8.09 nM.
In the case of “UGGCUACAUGAGGAUCACCCAUGUCAGGAUAUGCCGUCGGCUUGCGUUCGUCGUUCGGGUAGAAGGGACUGCGG”, the “apparent Kd” value under setting [1] worked out at 85.3 nM and the “apparent Kd” value under setting [2] came to 106 nM.
For “GUUUUUUUUAGUUCAUACUAUAAGAUAGAAGGUGAAAUAUUGACAUGAGGAUCACCCAUGUAAUUCAAGGAUAUGUAGUUACUC”, the “apparent Kd” value by setting is: under setting [3], 34.3 nM; under setting [4], 22.7 nM.
In the case of “CUCUUGUUAGGAUAUCAAACCGGCGGCGGAGCCGCCGGUAGUGAGAAGGGACAUGAGGAUCACCCAUGUAAGAA”, the “apparent Kd” value runs as follows: under setting [1], 90.1 nM; under setting [2], 198 nM.
Turning to “UAAUAAUUAUGAGGAUAUAUACAACAUGAGGAUCACCCAUGUACCCAUGUAGUAGAAGGCAUAUUUUUAGUUAAUAACAUAACU”, the “apparent Kd” value is 75.2 nM under setting [3] and 31.1 nM under setting [4].
As for “CUUAUGUGAGGAUAUCAGUAGUGAUACGAUAGUAUUACUGCUGAGAAGGUACAUGAGGAUCACCCAUGUUCCUC”, the “apparent Kd” value by setting is: under setting [1], 17.1 nM; under setting [2], 20.4 nM.
Take “AAUUCACAUGAGGAUCACCCAUGUCAGGAUAUGGUUACGCGGGUUUCGGUGCGUGUGGCCAGAAGGGACAGCUA”: the “apparent Kd” value is, setting by setting: under setting [1], 65 nM; under setting [2], 80.5 nM.
For “AAUAUUUAUUGAGGAUAUUCAUACACUGUAUACGGAGAAGGCAAACAAUCAUGAGGACAUGAGGAUCACCCAUGUUGUGACCAU”, the “apparent Kd” value reads like this: under setting [3], 19.8 nM; under setting [4], 14.3 nM.
Turning to “ACCAUUUACUAAUUGUCUAUACAUGAGGAUCACCCAUGUUAUGAGGAUAUCGUCGUGAAACACGACGAGAAGGCAUAGCAUUCG”, the “apparent Kd” value by setting is: under setting [1], 67.2 nM; under setting [2], 229 nM.
As to “GUUUUGAUAGGAUAUACAUGAGGAUCACCCAUGUCCCACCCGUUACCUCUGACCCUAUGUAGAAGGAUCGUUUG”, the “apparent Kd” value reads like this: under setting [1], 34.3 nM; under setting [2], 26.4 nM.
In the same order, the values of “UUUCGGAGCAGAGGAUAUUACAUGAGGAUCACCCAUGUAUGAACCAAUAGCUGGAAACAGCAAUGUAAGAAGGCUGCUCCGACA” are 11.2 nM and 182 nM.
On the same counts, the results for “GAAGCUCUGCAGCGAUUAGCUACAUGAGGAUCACCCAUGUGGGAGGAUAUACGUCGCUCCGCGGAGUAGAAGGCUUACAUGCGG” are 9.86 nM and 21.7 nM.
In the same order, the values of “GCAUACUAAGGAUAUACAUGAGGAUCACCCAUGUUGCCAAAUGGCAGCAUCACCUGGAGUAGAAGGUAGAUGUA” are 35 nM and 33.3 nM.
As to “AGCAAGUAUACAUGAGGAUCACCCAUGUUUGAUAGGGUUUUCAGAAGGUACAAUUUGAGAUAGAGUAAGGAUAUGAAAUAUGCG”, the “apparent Kd” value under setting [3] was found to be 182 nM and the “apparent Kd” value under setting [4] turned out to be 56.3 nM.
